Series [1] relates to P. falciparum chloroquine-resistant (W2) strain. Briefly: In vitro schizonticidal activity, ELISA antiHRPII assay. The format is cell-based, Plasmodium falciparum. The following applies: for SI (selectivity index) P.f. W2: SI = IC50 WI-26-VA4/IC50 P. falciparum strain W2. The method in brief:
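W2 parasites grown in human erythrocytes in RPMI 1640 with human plasma, sorbitol-synchronized, plated at 0.05% parasitemia and 1.5% hematocrit. Triplicate drug dilutions for 72 h, freeze-thaw, anti-HRPII ELISA; IC50 is the mean of three assays. WI-26-VA4 fibroblasts: 1:10 serial dilutions (0.1% DMSO), 48 h, MTT read at 550 nm, triplicate. SI = fibroblast IC50 / W2 IC50.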
(ELISA stands for enzyme-linked immunosorbent assay.)

Series [2] deals with human lung fibroblast cell line WI-26-VA4. Briefly: In vitro cytotoxicity test, MTT colorimetric assay. Type of series: cell-based. The following applies: WI26VA4, 48 h, read-out: IC50 (μM) ± SD Wi-26VA4. For orientation: Formazan colour is commonly taken as a measure of viable cells.
The test system of series [3] is P. falciparum chloroquine-sensitive (3D7) strain. Briefly: In vitro schizonticidal activity, ELISA antiHRPII assay. The format is cell-based, Plasmodium falciparum. The following applies: for IC50: Plasmodium falciparum, 3D7, 72 h, read-out: IC50 (μM) ± SD P.f. 3D7.
For series [4], the system named is RKO-AS45-1 human cell line. Briefly: Alkaline comet assay. The format is cell-based. The following applies: 17.7 μM vs 2.5 μM.
The subject of series [5] is RKO-AS45-1 human cell line. Briefly: CBMN. The format is cell-based. The following applies: 2.5 to 17.7 μM.
Series [6] concerns S. typhimurium strain TA98. Briefly: Ames/Salmonella mutagenicity assay. The following applies: with and without metabolic activation (S9), 16.7 to 77.5 μM. Type of series: cell-based, Salmonella typhimurium. In outline:
(§1)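 Microsuspension protocol: overnight cultures (1 × 10^9 cells/mL) concentrated 10× by centrifugation, then exposed to five concentrations (TA100 6.7–30.9 μM; TA98 16.7–77.5 μM), with or without S9, 90 min at 37 °C. Plated in histidine/biotin top agar on minimal glucose agar; his+ revertants counted after 48 h at 37 °C. DMSO negative control; MI = treated/control revertants, MI ≥ 2 mutagenic.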

In series [7] the test system is S. typhimurium strain TA100. Briefly: Ames/Salmonella mutagenicity assay. The format is cell-based, Salmonella typhimurium. The following applies: with and without metabolic activation (S9), 6.7 to 30.9 μM. In outline: as §1

Bounds are passed on as bounds.

What is called IC50 is the concentration that gives 50% inhibition. Regarding `CCN(CC)CCCC(C)Nc1ccnc2cc(Cl)ccc12` (stereo not shown) [CQ, chloroquine, reference compound], in series [1], the “SI (selectivity index) P.f. W2” value is listed as over 250. Besides, the IC50 in series [2] was over 100 µM; in series [3] it was 0.18 ± 0.05 µM.

Consider `FCCCCCCCCCCOCCCc1cccnc1` [Compound 7, 3-(3-((10-Fluorodecyl)oxy)propyl)pyridine], for which the “genotoxic concentration relative to IC50 against P. falciparum” value in series [4] was “about seven times higher”. In series [1] (P. falciparum W2), the “increase of in vitro antimalarial activity compared to compound 5c” value is on record as 5.8 fold. The “SI (selectivity index) P.f. W2” value in series [1] was 11.2. For the same molecule, the IC50 in series [2] came to 28.2 ± 3.7 µM; in series [3], 2.3 ± 0.15 µM. For the same molecule, the “nuclear division index (NDI)” value in series [5] is “None of the concentrations assessed affected the nuclear division index (NDI) values”. Moreover, the frequency of micronuclei entry in series [5] (3 h exposure) is “altered only at concentrations higher than the IC50”. For the same molecule, the “induction of gene mutations (Ames)” value in series [6] and in series [7] was “not able to induce gene mutations” each time. For the same molecule, the “SI (selectivity index) P.f. 3D7” value in series [3] (SI = IC50 WI-26-VA4/IC50 P. falciparum strain 3D7) was determined as 12.2.

Source of the values: publication PMC6045394 (ACS Omega, 2017).
